Values after ≈ are worked out from the molar mass of the structure shown.
Tests used:
[1] = test system: Bacillus subtilis; test: Antimicrobial activity against Bacillus subtilis; type: functional
Summary of the method: (§1)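 Microbroth dilution method in BHI medium.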

[2] = test system: Micrococcus luteus; test: Antimicrobial activity against Micrococcus luteus; type: functional; summary of the method: as §1
[3] = test system: Escherichia coli; test: Antimicrobial activity against Escherichia coli; type: functional; summary of the method: as §1
[4] = Inhibition of protein phosphatase 2A in african green monkey COS7 cells; type: cell-based, Chlorocebus aethiops; settings: cos-7
Summary of the method: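 PP2A activity was measured in COS-7 cell extract. Cells were lysed at 4 °C in hypotonic Tris-HCl pH 7.5 buffer with DTT, EGTA and protease inhibitors, then centrifuged at 20000g. Extract at 5 μg/mL protein was preincubated with compound for 10 min at 30 °C. Activity was taken as the okadaic acid (1 nM)-sensitive portion, run in triplicate and reported as the mean.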

Nc1nc([C@H](CCNC(=O)c2cc(Br)c(Br)[nH]2)c2[nH]c(N)nc2CCCNC(=O)c2cc(Br)c(Br)[nH]2)c[nH]1 [NAGELAMIDE D]
MIC [1]: 33.3 µg/mL (≈ 42.7 µM)
MIC [2]: 4.17 µg/mL (≈ 5.35 µM)
MIC [3]: 33.3 µg/mL (≈ 42.7 µM)

Nc1nc([C@@H]2c3[nH]c(N)nc3C[C@H](CNC(=O)c3cc(Br)c[nH]3)[C@H]2CNC(=O)c2cc(Br)c(Br)[nH]2)c[nH]1 [BROMOAGELIFERIN]
MIC [1]: 2.08 µg/mL (≈ 2.97 µM)
MIC [2]: 2.08 µg/mL (≈ 2.97 µM)
MIC [3]: 16.7 µg/mL (≈ 23.9 µM)
IC50 [4]: > 50 µM

Nc1nc([C@@H](c2[nH]c(N)nc2/C=C/CNC(=O)c2cc(Br)c(Br)[nH]2)[C@H](O)CNC(=O)c2cc(Br)c(Br)[nH]2)c[nH]1 [NAGELAMIDE B]
MIC [1]: 33.3 µg/mL (≈ 41.9 µM)
MIC [2]: 4.17 µg/mL (≈ 5.25 µM)
MIC [3]: 33.3 µg/mL (≈ 41.9 µM)
IC50 [4]: > 50 µM

Nc1nc([C@H]2c3[nH]c(N)nc3C[C@H](CNC(=O)c3cc(Br)c[nH]3)[C@H]2CNC(=O)c2cc(Br)c(Br)[nH]2)c[nH]1 [NAGELAMIDE F]
MIC [1]: 16.7 µg/mL (≈ 23.9 µM)
MIC [2]: 4.17 µg/mL (≈ 5.96 µM)
MIC [3]: 33.3 µg/mL (≈ 47.6 µM)

Nc1nc(/C(=C/CNC(=O)c2cc(Br)c(Br)[nH]2)c2[nH]c(N)nc2/C=C/CNC(=O)c2cc(Br)c(Br)[nH]2)c[nH]1 [NAGELAMIDE C]
MIC [1]: 33.3 µg/mL (≈ 42.9 µM)
MIC [2]: 4.17 µg/mL (≈ 5.37 µM)
MIC [3]: 33.3 µg/mL (≈ 42.9 µM)
IC50 [4]: > 50 µM

Cl.Cl.Nc1ncc([C@H]2[C@H](CNC(=O)c3cc(Br)c[nH]3)[C@@H](CNC(=O)c3cc(Br)c[nH]3)[C@@H]2c2cnc(N)[nH]2)[nH]1 [SCEPTRIN HYDROCHLORIDE]
MIC [1]: 8.33 µg/mL
MIC [2]: 4.07 µg/mL
MIC [3]: 33.3 µg/mL
IC50 [4]: 50 µM

Nc1nc([C@H]2c3[nH]c(N)nc3C[C@H](CNC(=O)c3cc(Br)c(Br)[nH]3)[C@H]2CNC(=O)c2cc(Br)c(Br)[nH]2)c[nH]1 [NAGELAMIDE G]
MIC [1]: 16.7 µg/mL (≈ 21.5 µM)
MIC [2]: 2.08 µg/mL (≈ 2.67 µM)
MIC [3]: 33.3 µg/mL (≈ 42.8 µM)
IC50 [4]: 13 µM

Nc1nc([C@H](CCNC(=O)c2cc(Br)c(Br)[nH]2)c2[nH]c(N)nc2/C=C/CNC(=O)c2cc(Br)c(Br)[nH]2)c[nH]1 [NAGELAMIDE A]
MIC [1]: 16.7 µg/mL (≈ 21.5 µM)
MIC [2]: 2.08 µg/mL (≈ 2.67 µM)
MIC [3]: 33.3 µg/mL (≈ 42.8 µM)
IC50 [4]: 48 µM

Nc1nc([C@@H]2c3[nH]c(N)nc3C[C@H](CNC(=O)c3cc(Br)c[nH]3)[C@H]2CNC(=O)c2cc(Br)c[nH]2)c[nH]1.O=C(O)C(F)(F)F.O=C(O)C(F)(F)F [AGELIFERIN]
MIC [1]: 8.33 µg/mL
MIC [2]: 4.17 µg/mL
MIC [3]: 33.3 µg/mL
IC50 [4]: > 50 µM

Nc1nc([C@H]2c3[nH]c(N)nc3C[C@H](CNC(=O)c3cc(Br)c[nH]3)[C@H]2CNC(=O)c2cc(Br)c[nH]2)c[nH]1 [NAGELAMIDE E]
MIC [1]: 16.7 µg/mL (≈ 26.9 µM)
MIC [2]: 4.17 µg/mL (≈ 6.72 µM)
MIC [3]: 33.3 µg/mL (≈ 53.7 µM)

NC1=N/C(=N\CCS(=O)(=O)O)C(/C=C/CNC(=O)c2cc(Br)c(Br)[nH]2)(c2[nH]c(N)nc2/C=C/CNC(=O)c2cc(Br)c(Br)[nH]2)N1 (stereo unspecified) [NAGELAMIDE H]
MIC [1]: 33.3 µg/mL (≈ 37 µM)
MIC [2]: 16.7 µg/mL (≈ 18.6 µM)
MIC [3]: > 33.3 µg/mL
IC50 [4]: 46 µM

Source: ChEMBL document CHEMBL1148192, “Nagelamides A-H, new dimeric bromopyrrole alkaloids from marine sponge Agelas species” (J Nat Prod, 2004)
